Screening results as filed in PubChem BioAssay.
This is a sample that favours compounds with a hit; in the whole collection about 3.5% have one here.
MrgX1 ag = human MrgX1 receptor agonism, primary screen. B-score at 10 µM. 310,000 tested, 0.44% active. MrgX1-HEK293 cells, Fluo-4 calcium fluorescence, agonist mode; stronger effect = higher value. AID 588627;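 active = calcium response B-score plate-corrected fluorescence ratio at least 3 library SD, with starting fluorescence B-score inside 5 SD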
Target sequence (Q96LB2 whole entry, looked up): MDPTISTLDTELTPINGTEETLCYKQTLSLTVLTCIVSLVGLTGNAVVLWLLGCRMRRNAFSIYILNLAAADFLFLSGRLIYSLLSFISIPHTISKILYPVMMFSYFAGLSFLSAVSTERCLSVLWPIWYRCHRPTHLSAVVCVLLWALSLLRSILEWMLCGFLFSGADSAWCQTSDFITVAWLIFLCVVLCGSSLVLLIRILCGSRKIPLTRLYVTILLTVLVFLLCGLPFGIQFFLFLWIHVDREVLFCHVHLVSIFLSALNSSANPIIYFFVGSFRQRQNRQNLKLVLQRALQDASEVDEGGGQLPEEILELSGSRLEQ
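Assay system: MrgX1-expressing HEK293 cells / Amount: fifteen thousand cells per well / Doses: test compound in the initial addition of three / Timing: cells plated overnight, dye loaded 0.5 h 37 °C, 0.5 h room temperature / Technique: kinetic calcium dye fluorescence, Fluo-4 NW / Control set: positive and negative controls per plate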
MrgX1 PAM = allosterically activates human MrgX1 receptor signaling. 310,000 tested, 0.63% active. Q96LB2. B-score at 10 µM. AID 588675. MrgX1-HEK293, Fluo-4 calcium flux, FDSS; stronger effect = higher value;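 active = plate-corrected calcium response at least 3 library SD above typical, normal starting fluorescence, not activating the receptor alone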;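 also: compound read alongside a low EC10 to EC30 dose of BAM8-22 agonist; peak minus trough fluorescence over baseline measured at the second addition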
MrgX1 antagonist = antagonists of human MrgX1 receptor | Q96LB2 | MRGX1-HEK293 calcium flux, Fluo-4, BAM8-22 antagonism; stronger effect = lower value | B-score at 10 µM | 310,000 tested, 1.3% active | AID 588676;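 active = calcium-response B-score plate-corrected more than 3 library SD below zero, starting fluorescence within 5 deviations, no agonist response on first addition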;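 also: peak minus trough fluorescence over baseline after final BAM8-22 challenge near maximal dose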
RGS4 inh = human RGS4 inhibition; P49798; HEK293 M3R/RGS4 inducible, Fluo-4 calcium flux; stronger effect = higher value; triggered by carbachol at its EC20; B-score at 10 µM; 310,000 tested, 0.45% active; AID 463165;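 active = B-score, a plate-corrected calcium signal, over three deviations above library mean, with baseline fluorescence within five deviations of library mean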;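 also: RGS4 expression induced by doxycycline in cells with stable M3 receptor; B-score is computed from the integrated fluorescence ratio over baseline after carbachol; higher B-score means a larger calcium signal and so more RGS4 inhibition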
RGS4 act = potentiators or activators of RGS4. HEK293 M3R/inducible RGS4, carbachol calcium flux Fluo4; stronger effect = lower value. B-score at 10 µM. 310,000 tested, 0.92% active. AID 463111;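 active = B-score of the integrated calcium signal more than 4 SD below the library mean, with starting fluorescence not abnormally high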;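 also: negative B-score means reduced calcium response which marks RGS4 activation or potentiation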
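Also added: carbachol at ECmax as muscarinic agonist stimulus; Assay system: HEK293 cells with stable M3R and inducible RGS4; Timing: overnight RGS4 induction, 30 min dye load 37 °C, 20 min compound RT; Measured by: Fluo4-AM (2 µM) calcium-flux fluorescence, kinetic read.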
A number is an active result; - = inactive; . = no result given.

SMILES	MrgX1 ag	MrgX1 PAM	MrgX1 antagonist	RGS4 inh	RGS4 act
CC(=O)N1CCN(C(c2ccccc2)c2ccccc2)CC1	-	-	-	-	-
CCOC(=O)/C(=N\O)C1=NC(C)(C)Cc2ccccc21	-	-	-	-	-
CCN(CC)Cc1ccccc1Sc1ccccc1	-	-	-	-	-9.2
COc1cc(CNc2ccc(C(=O)O)cc2)cc(Br)c1OCC(=O)NC(C)(C)C	-	-	-5.3	-	-
CCN1CCc2c(sc(NC(=O)c3ccc(S(=O)(=O)N(C)c4ccccc4)cc3)c2C(=O)NC)C1	59	-	-	-	-7.5
COc1ccc(S(=O)(=O)Nc2cccc(F)c2)cc1C	-	-	-	-	-
CC(C)c1nc2sc3c(SCC(N)=O)ncnc3c2c2c1CCC2	-	-	-	-	-
CSc1ccc(CN2CCN(CC=C(C)C)C(CCO)C2)cc1 (configuration not stated)	-	-	-	-	-
O=C(N/N=C/c1c(O)n(-c2ccc(Cl)cn2)c(=O)c2ccccc12)c1ccncc1	-	-	-	-	-9.6
CCNC(=O)NCCNC(=O)c1cc(OCC(F)(F)F)ccc1OCC(F)(F)F	-	-	-5.5	-	-
CCOC(=O)CC(=O)CSc1nc(C)cc(-c2cccnc2)c1C#N	-	-	-	-	-
Cc1ccc(/C=C2\CCC3=C2OC(N)=C(C#N)C3c2ccc(C)cc2)cc1 (configuration not stated)	73	-	-	-	-
CNC(=O)NC(=O)CN1C(=O)NC2(CCOc3ccccc32)C1=O (configuration not stated)	-	-	-	-	-
COc1ccc(N(CC(=O)NC2CCCCC2)C(=O)c2ccc(C)s2)c(OC)c1	-	-	-	-	-
C=CCN(CC=C)C(=S)NC(=O)/C=C/c1ccc(OC)cc1	-	8.92	-	-	-
O=C(c1ccc(F)c(S(=O)(=O)N2CCOCC2)c1)N1CCc2ccccc21	-	-	-	-	-
Cn1c(=O)c2c(nc(SCC(=O)c3ccccc3F)n2C)n(C)c1=O	-	-	-7	-	-
O=S(=O)(c1ccc2nc(Nc3ccccc3)ccc2c1)N1CCCCC1	-	-	-	-	-
CCN1/C(=C\c2ccc3cc(C)ccc3[n+]2CC)Sc2cc(C)c(C)cc21	.	.	.	-	-
COc1ccc2oc(=O)c(C(=O)NCc3ccc4c(c3)OCO4)cc2c1	-	-	-6.14	-	-
O=C1NCC(c2ccccc2)C1C(=O)N/N=C/c1ccc(Cl)s1 (configuration not stated)	31	-	-	-	-
CCC1=NN(C(=O)c2ccc(Cl)cc2)C(O)(c2ccc(C)cc2)C1 (configuration not stated)	-	7.3	-	-	-
CCN1CCN(c2ccc(NC(=O)c3ccco3)cc2)CC1	-	-	-	-	-
COc1cc(OC)c(/C=C2\SC(=O)N(CC(=O)Nc3ccccc3F)C2=O)c(OC)c1	-	-	-	-	-
COc1ccc(/C=C(\NC(=O)c2cccs2)C(=O)NN)cc1OC	-	-	-	-	-
SMILES	MrgX1 ag	MrgX1 PAM	MrgX1 antagonist	RGS4 inh	RGS4 act
C#CCOC(=O)c1cc(Cl)c(=O)n(Cc2ccc(Cl)cc2Cl)c1	-	-	-	-	-
COc1ccc(OCC(O)CNCCOc2ccccc2OC)c(C(C)(C)C)c1 (configuration not stated)	-	-	-	-	-
Cc1ccc(NC(=O)CN(C)C(=O)c2ccc(NC(=O)CC3SC(N4CCCC4)=NC3=O)cc2)cc1 (configuration not stated)	-	-	-9.62	-	-
COc1ccc(C(=O)/C=C/c2cccc(OCc3ccccc3)c2)cc1CSCC(=O)O	30.1	-	-	-	-
COc1ccc2c(c1)sc(N)[n+]2Cc1cc(C)cc2cccnc12	-	-	-	-	-
COC(=O)c1ccc(C23CC4(C2)[C@H](CN(C)[C@@H]4c2ccccc2)C3c2ccc(Cl)nc2)cc1 (some centres not stated)	-	-	-	-	-7.1
CCn1nc(C)cc1-c1nnc(Sc2ncc([N+](=O)[O-])s2)n1C	38	-	-	-	-7.9
CN(C)C1(CNC(=O)C2CCN(S(=O)(=O)c3cc(Cl)ccc3Cl)CC2)CCCCC1	-	-	-	-	-
CCCCN(C)CCCNC(=O)c1cn(CC)c2ccc(S(=O)(=O)N3CCc4ccccc4C3)cc2c1=O	-	-	-	-	-7.7
CCn1c(SCC(=O)Nc2ccc3c(c2)oc2ccccc23)nnc1-c1ccc(N)cc1	-	-	-	7.96	-
